Screens: PubChem BioAssay, Johns Hopkins Ion Channel Center
Shown are actives, neighbours in structure and some others; about 3.7% of the full set was active somewhere.
Kir21 inh – Kir2.1 (mouse) channel inhibition; HEK293-Kir2.1, FluxOR thallium flux fluorescence; stronger effect = lower value; B-score at 10 µM; 310,000 compounds, 0.85% hits;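 active = fluorescence ratio B-score at or below minus 3 SD of library scores, with starting-brightness B-score within 2 SD, cut at about -4.2 in these data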;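 also: channel flux triggered by added potassium and thallium sulfate stimulus; B-score of peak minus minimum fluorescence over baseline after thallium stimulus; more negative B-score means stronger Kir2.1 block with less thallium influx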
hERG rescue – hERG (human) protection from proarrhythmic block; activation (rescue from dofetilide block), less the hit threshold, % at 10 µM; 310,000 compounds, 0.51% hits; Q12809; CHO-hERG, FluxOR thallium flux, dofetilide IC70 present;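 active = activation above the mean of controls blocked by dofetilide plus 5 SD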;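 also: thallium influx through hERG after potassium depolarization seen as dye fluorescence rise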
KCNQ1 pot – human KCNQ1 channel potentiation or activation. B-score at 10 µM. CHO-K1 KCNQ1, thallium flux FluxOR fluorescence; stronger effect = higher value. 310,000 compounds, 0.35% hits. P51787;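 active = fluorescence ratio B-score, a plate-corrected score, at least three library SD, with initial intensity B-score within 5 SD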
Target sequence (P51787 whole entry, looked up): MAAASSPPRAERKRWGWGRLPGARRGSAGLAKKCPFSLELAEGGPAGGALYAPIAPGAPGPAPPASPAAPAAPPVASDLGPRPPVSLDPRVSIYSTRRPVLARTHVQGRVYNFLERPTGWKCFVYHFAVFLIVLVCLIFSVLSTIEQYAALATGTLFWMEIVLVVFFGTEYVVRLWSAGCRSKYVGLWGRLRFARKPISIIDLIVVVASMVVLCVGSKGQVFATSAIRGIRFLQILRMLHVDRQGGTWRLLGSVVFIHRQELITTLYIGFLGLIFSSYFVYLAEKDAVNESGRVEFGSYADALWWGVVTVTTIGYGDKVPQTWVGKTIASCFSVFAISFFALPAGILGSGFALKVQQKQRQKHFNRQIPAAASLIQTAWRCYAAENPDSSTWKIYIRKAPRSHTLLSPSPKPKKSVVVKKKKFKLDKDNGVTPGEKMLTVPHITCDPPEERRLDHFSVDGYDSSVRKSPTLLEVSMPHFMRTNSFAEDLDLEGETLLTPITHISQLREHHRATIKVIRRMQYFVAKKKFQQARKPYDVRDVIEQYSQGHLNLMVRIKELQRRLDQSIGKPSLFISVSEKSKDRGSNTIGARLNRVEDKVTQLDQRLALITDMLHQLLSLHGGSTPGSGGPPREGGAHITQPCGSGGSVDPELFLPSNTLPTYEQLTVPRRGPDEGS
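Assay system: CHO-K1 cells stably expressing KCNQ1. Medium: assay buffer for compound exposure, DMSO matched across wells. Timing: 37 °C overnight plating, 90-min dark dye load, 20-min compound pretreatment. Signal: kinetic FluxOR fluorescence, 10 s baseline plus 110 s post-stimulus.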
KCNQ1 block – human KCNQ1 channel inhibition. P51787. CHO-K1 KCNQ1, FluxOR thallium flux fluorescence; stronger effect = higher value. B-score at 10 µM. 310,000 compounds, 1.3% hits;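 active = compounds whose thallium flux B-score, printed positive for inhibition, exceeds three library SD while starting fluorescence stays within three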;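 also: channel opened by potassium depolarization with thallium stimulus after 20 min compound exposure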
KCNK3 block – human KCNK3 channel inhibition, primary screen; O14649; CHO-KCNK3 thallium flux, FluxOR fluorescence; stronger effect = lower value; B-score at 10 µM; 340,000 compounds, 0.84% hits; AID 602410;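 active = B-score under library mean minus 4 SD, starting fluorescence ratio at most library mean plus 5 SD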;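 also: more negative B-score means stronger inhibition of thallium flux through KCNK3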
KCNK9 block – human KCNK9 channel inhibition; Q9NPC2; HEK293 KCNK9, FluxOR thallium flux fluorescence; stronger effect = lower value; B-score at 10 µM; 310,000 compounds, 1.2% hits; AID 488922;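 active = ratio B-score over 3 SD below the library mean, with starting fluorescence within 5 SD of its mean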;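 also: negative B-score means less thallium flux so channel inhibition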
KCNK3 inh conf – confirmation of human KCNK3 two-pore domain potassium channel inhibitors; shares compounds with KCNK3 block; CHO-KCNK3 thallium flux, FluxOR fluorescence; 0% buffer, 100% carvedilol maximal block; ratio percent of control, % at 10 µM; 2,400 compounds, 99% hits;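 active = ratio percent of control, averaged over triplicates, above buffer control mean plus 5 SD, cut at about 64% in these data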;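 also: ratio is the fluorescence rise from min to max over baseline after thallium stimulus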
KCNK3 uninduced – counter-screen for KCNK3 inhibitors: effect in non-induced cells | shares compounds with KCNK3 block | non-induced KCNK3 parental cells, FluxOR thallium flux; stronger effect = lower value | thallium flux ratio (lower = more inhibition) at 10 µM | 2,400 compounds, 40% hits | AID 651747;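 active = thallium flux ratio, averaged over three wells, more than 5 SD below the buffer control mean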;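 also: host cells are CHO cells without KCNK3 induction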
Of the large screens only hits and unclear results are named; the others gave an inactive call (follow-up assays come after a bar, where shown).

O=C(c1ccncc1)N1CCCC(N2CCN(c3cccc(C(F)(F)F)c3)CC2)C1 (stereo not drawn)	none
CCOC(=O)C1=C(C)N=c2s/c(=C/c3cccc([N+](=O)[O-])c3O)c(=O)n2C1c1ccccc1 (stereo not drawn)	KCNQ1 block 13, KCNK3 block -12 | KCNK3 inh conf 124 | KCNK3 uninduced 0.1
CCOC(=O)c1cc2occc2n1Cc1c(F)cccc1Cl	KCNK3 block -9.8 | KCNK3 inh conf 77 | KCNK3 uninduced inactive
CC(C)c1ccc(O)c(C(=O)c2cnn(-c3ccccc3)c2)c1	none
Cc1c(/C=N/NC(=O)c2ccccc2O)c2ccccn2c1C(=O)c1ccc(F)cc1	KCNQ1 block 10, KCNK3 block -11, KCNK9 block -7.9 | KCNK3 inh conf 129 | KCNK3 uninduced 0.16
Cc1ccc(NC(=O)CC(C)c2ccccc2)cc1S(=O)(=O)N1CCOCC1 (stereo not drawn)	none (no result: Kir21 inh, hERG rescue, KCNQ1 pot, KCNQ1 block, KCNK9 block)
COC(=O)c1cccc(NC(=O)CCN2C(=O)C3CC=CCC3C2=O)c1 (stereo not drawn)	none (no result: Kir21 inh, hERG rescue, KCNQ1 pot, KCNQ1 block, KCNK9 block)
COC(=O)C1=C(C)N=C2SC(C)C(=O)N2C1c1cccs1 (stereo not drawn)	KCNK3 block -11.9 | KCNK3 inh conf inactive | KCNK3 uninduced inactive
Cc1ccc(C)c(N2CCN(CCCNC(=O)Cn3c(=O)c4cccn4c4cccnc43)CC2)c1	none
COCCOC(=O)C1=C(C)N=C2SCCC(=O)N2C1c1cccc(Br)c1 (stereo not drawn)	KCNK3 block -9.3 | KCNK3 inh conf 112 | KCNK3 uninduced inactive
CCOC(=O)/C(=C\c1ccccc1)NC(=O)c1ccccc1	none
CC(=O)n1nc(-c2ccc(C)cc2)nc1NCc1ccc(F)cc1	none
CCCCCCNS(=O)(=O)c1ccc(Cl)s1	KCNK3 block -9.2 | KCNK3 inh conf 94 | KCNK3 uninduced inactive
S=C(Nc1cccc(Br)c1)c1ccccc1	none
O=C(c1ccco1)N1CCC(c2nc3c(nnn3Cc3c(Cl)cccc3Cl)c(=O)[nH]2)CC1	none
Cc1cccc(C(=O)Nc2cc(NC(=O)c3cccs3)ccc2C)c1	KCNK3 block -9.7 | KCNK3 inh conf 112 | KCNK3 uninduced inactive
CN1CCCN(S(=O)(=O)c2cccc(C#N)c2)CC1	none
COCCOCCn1c(/C=C/c2ccccc2)nc2ccccc21	KCNK3 block -9.2 | KCNK3 inh conf 93 | KCNK3 uninduced inactive
Cc1cccc(C(=O)O/N=C(\c2ccccc2)c2cccnc2)c1	KCNK3 block -8.9 | KCNK3 inh conf 102 | KCNK3 uninduced inactive
C(=NN=C(NN=Cc1cccs1)NN=Cc1cccs1)c1cccs1	KCNK3 block -15 (no result: Kir21 inh, hERG rescue, KCNQ1 pot, KCNQ1 block, KCNK9 block) | KCNK3 inh conf 123 | KCNK3 uninduced inactive
Cc1nn(-c2ccc(Cl)c(Cl)c2)c(=O)c2ccccc12	KCNK3 block -11.3 | KCNK3 inh conf 105.0 | KCNK3 uninduced inactive
CC(=O)Nc1cc(C(=O)OC(C(=O)c2ccccc2)c2ccccc2)ccc1C (stereo not drawn)	KCNK3 block -10 | KCNK3 inh conf 79 | KCNK3 uninduced inactive
CCC(=O)Nc1cc2c(cc1Cl)-c1ccccc1C2	none (no result: Kir21 inh, hERG rescue, KCNQ1 pot, KCNQ1 block, KCNK9 block)
CC(C)c1nc(CNC(=O)C2CCC(=O)N(CCc3cccc(F)c3)C2)cs1 (stereo not drawn)	KCNK3 block -11 | KCNK3 inh conf 77.3 | KCNK3 uninduced inactive
COc1ccc(CCNC(=O)c2cc(COc3c(C)cccc3C)on2)c(OC)c1	none
COc1ccc(C(=O)CC(Nc2ccc([N+](=O)[O-])cc2)c2ccc(Cl)cc2)cc1 (stereo not drawn)	KCNQ1 block 12, KCNK3 block -9.1, KCNK9 block -6.7 | KCNK3 inh conf 132 | KCNK3 uninduced 0.14
O=C(CNC(=O)c1cccs1)N/N=C/c1ccco1	none
COc1ccccc1CNC(=O)c1sccc1-c1ccccc1	Kir21 inh -6.6, KCNK3 block -10 | KCNK3 inh conf 103 | KCNK3 uninduced inactive
CCCn1c(=O)c(C(=O)Nc2ccccc2C(=O)OC)c(O)c2ccccc21	KCNK3 block -9.6 | KCNK3 inh conf 98 | KCNK3 uninduced inactive
C=CCOC(=O)C1=C(C)NC(C)=C(C(=O)OCC=C)C1c1ccc(C)o1	KCNK3 block -10 | KCNK3 inh conf 104 | KCNK3 uninduced inactive
COc1ccc(-c2c(NC(=O)CC(C)C)n(C)c3ccccc3c2=O)cc1OC	none
O=C(Nc1ccc(Cl)cn1)c1ccc2ccccc2n1	KCNK3 block -8.74 | KCNK3 inh conf 93.3 | KCNK3 uninduced inactive
N#CCCN(C1CCCCC1)S(=O)(=O)c1cccc2nsnc12	none
Cc1cccc(C(=O)NCC(=O)OCCOc2ccccc2Cl)c1	KCNK3 block -9.1 | KCNK3 inh conf 86 | KCNK3 uninduced inactive
Cc1ccc(NCCC(=O)c2cccc([N+](=O)[O-])c2)c(C)c1	none
CC1(C)CC2CC(C)(CN2S(=O)(=O)c2ccc(F)cc2F)C1 (stereo not drawn)	none (no result: Kir21 inh, hERG rescue, KCNQ1 pot, KCNQ1 block, KCNK9 block)
CCN(CC)S(=O)(=O)c1ccc(OC)c(NC(=O)c2cc([N+](=O)[O-])ccc2Cl)c1	none
COc1ccc(CN(C)C(=O)c2cc(S(=O)(=O)N3CCOCC3)ccc2N2CCCC2)cc1	none
COc1ccc2c(c1)c(CC(=O)OCC(=O)N(C)C)c(C)n2C(=O)c1ccc(Cl)cc1	none
NC(=O)Cn1c(S(=O)(=O)Cc2ccccc2)nc2ccccc21	none
CCc1cccc(NC(=O)c2cccc3c2C(=O)N(CC2CCCO2)C3)c1 (stereo not drawn)	none
COc1cccc(/C=C2/Sc3ccc(C(=O)NCCN4CCCCCC4)cc3NC2=O)c1	KCNQ1 block 7, KCNK3 block -10.1 | KCNK3 inh conf 111.7 | KCNK3 uninduced inactive
COc1ccc(-c2cnc3n2CCCCC3)cc1	none
CCCCc1nn(-c2cc(Cl)ccc2OC)c2c1C(=O)CC(C)(C)C2	KCNK3 block -10 | KCNK3 inh conf 92 | KCNK3 uninduced inactive
CN1CCN(CCCNC(=O)c2ccc(/C=C3/Sc4ccccc4N(Cc4cccc(Cl)c4)C3=O)cc2)CC1	KCNQ1 block 11, KCNK3 block -9.42, KCNK9 block -7.15 | KCNK3 inh conf 117.7 | KCNK3 uninduced inactive
COc1cc(N/N=C/c2ccc(N(C)C)cc2)ncn1	none
CC(=O)Nc1cccc(NC(=O)CCN2C(=O)c3ccccc3S2(=O)=O)c1	none
O=C(C1CCCCC1)N1CCN(c2ccnc3cc(Cl)ccc23)CC1	KCNK3 block -8.8 | KCNK3 inh conf 115 | KCNK3 uninduced inactive
COc1cc2c(cc1NC(=O)c1ccc(C(C)(C)C)cc1)CCCC2	KCNK3 block -10 | KCNK3 inh conf 105 | KCNK3 uninduced inactive
